Published values collected from several papers.
Protocols differ between the studies behind these lines.
DPP4: Dipeptidyl peptidase 4 (DPP4, Homo sapiens, UniProt P27487)
CYP2C9: Cytochrome P450 2C9 (CYP2C9, Homo sapiens, UniProt P11712)
SLC22A13: SLC22A13 (Homo sapiens, UniProt Q9Y226)

Compound | target | test | test system | conditions | IC50 [µM]
CC1(CN)CCN(c2cnc3c(Sc4ccncc4Cl)n[nH]c3n2)CC1 | Tyrosine-protein phosphatase non-receptor type 6 (PTPN6, Homo sapiens, UniProt P29350) | enzyme activity, inhibitor |  |  | > 100
Cc1ccc(-n2c(Cn3c(N4CCC(N)CC4)cc(=O)n(C)c3=O)nc3ccccc3c2=O)cc1 | DPP4 | enzyme activity, inhibitor |  |  | > 100
CC(=O)N[C@H]1Cc2ccc(cc2)OC/C=C/C[C@@H](C(=O)N[C@@H](CCCNC(=N)N)C(=O)c2nc3ccccc3s2)NC(=O)[C@H](CC(C)C)NC1=O | Hepatocyte growth factor activator serine protease (Homo sapiens, UniProt Q04756) | enzyme activity, inhibitor, fluorescence |  | with preincubation | 0.053
COc1cc(O)c2c(c1)C(=O)c1cc(C)cc(O)c1C2=O | CYP2C9 | enzyme activity, inhibitor | human, liver microsomes | pH 7.4 | 7.44
CN(C)c1ncnc2c1ncn2[C@@H]1O[C@H](CCl)[C@@H](NC(=O)[C@@H](CSC(c2ccccc2)c2ccccc2)NC(=O)OC(C)(C)C)[C@H]1O | Aminopeptidase N (ANPEP, Homo sapiens, UniProt P15144) | enzyme activity, inhibitor, fluorescence |  |  | > 100
N#C[C@@]12C[C@@H]1[C@@H](n1cnc3c(N[C@@H](C4CCC4)C4CC4)nc(I)nc31)[C@H](O)[C@@H]2O | CYP2C9 | enzyme activity, inhibitor |  |  | 8.64
CCCCNC(=O)N[C@H]1CSCc2cc(CSCCNC(=O)CN3CCN(CC(=O)O)CCN(CC(=O)O)CC3)cc(c2)CSC[C@@H](C(=O)O)NC(=O)[C@H](Cc2ccccc2)NC(=O)[C@H](CCC(N)=O)NC(=O)[C@H]([C@@H](C)O)NC(=O)[C@@H]2CCCN2C(=O)[C@@H]2CCCN2C1=O | Prolyl endopeptidase FAP (FAP, Homo sapiens, UniProt Q12884) | ligand displacement, radioligand |  |  | 0.0317
Cn1c(=O)cc(N2CCC(N)CC2)n(Cc2nc3ccccc3c(=O)n2-c2cccc(C(F)(F)F)c2)c1=O | DPP4 | enzyme activity, inhibitor |  |  | 58.1
Nc1ncnc2c1ncn2[C@@H]1O[C@H](CO)[C@@H](O)[C@H]1O | SLC22A13 | transporter uptake, inhibitor, radiometric |  | oocytes | > 5000
Cn1c(=O)cc(N2CCC(N)CC2)n(Cc2nc3ccc(Br)cc3c(=O)n2-c2ccc(F)cc2)c1=O | DPP4 | enzyme activity, inhibitor |  |  | 44.4
Cn1nc2c(=O)n(C3CC3)ccc2c1[C@](O)(c1cnc(C(F)(F)F)c(Cl)c1)C(F)(F)F | CYP2C9 | enzyme activity, inhibitor | human, liver microsomes | pH 7.4 | > 20
Cn1c(=O)cc(N2CCC(N)CC2)n(Cc2nc3ccccc3c(=O)n2-c2ccccc2)c1=O | DPP4 | enzyme activity, inhibitor |  |  | > 100
Cn1c(=O)c2c(ncn2C)n(C)c1=O | SLC22A13 | transporter uptake, inhibitor, radiometric |  | oocytes | > 2000
Cn1c(=O)cc(N2CCC(N)CC2)n(Cc2nc3ccccc3c(=O)n2-c2ccc(F)cc2)c1=O | DPP4 | enzyme activity, inhibitor |  |  | 63.4
CC[C@@](N)(c1cnc(C(F)(F)F)c(Cl)c1)c1c2ncn(C3CC3)c(=O)c2nn1C | Cytochrome P450 2C8 (CYP2C8, Homo sapiens, UniProt P10632) | enzyme activity, inhibitor | human, liver microsomes | pH 7.4 | > 20
